SENP6 inh: blocks the human protease SENP6 | Q9GZR1 | Recombinant SENP6 catalytic domain, aminoluciferin luminescence | inhibition, % at 10 µM | 1.8% of 330,000 active;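 active means inhibition above about 50% at the single tested dose, limit read from the data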;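 further: plate controls were DMSO wells with enzyme for no effect and DMSO wells lacking enzyme for full effect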
Target sequence (Q9GZR1 628-1112 limits assumed): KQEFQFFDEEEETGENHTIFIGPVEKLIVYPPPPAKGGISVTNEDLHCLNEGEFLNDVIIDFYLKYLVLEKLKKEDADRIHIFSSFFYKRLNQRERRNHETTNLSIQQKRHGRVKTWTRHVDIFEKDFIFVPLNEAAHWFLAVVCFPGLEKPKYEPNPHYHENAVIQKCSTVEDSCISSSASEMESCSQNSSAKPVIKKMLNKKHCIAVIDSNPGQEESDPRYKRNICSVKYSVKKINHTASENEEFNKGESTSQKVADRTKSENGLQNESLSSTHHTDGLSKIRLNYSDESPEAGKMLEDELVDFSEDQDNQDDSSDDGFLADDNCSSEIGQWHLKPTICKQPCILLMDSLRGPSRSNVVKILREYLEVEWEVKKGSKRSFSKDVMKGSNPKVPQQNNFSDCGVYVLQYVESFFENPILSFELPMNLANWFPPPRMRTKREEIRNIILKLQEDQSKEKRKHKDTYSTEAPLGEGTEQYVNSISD
SENP7 inh: SENP7 protease inhibition. recombinant SENP7, Z-RLRGG-aminoluciferin luminescence, 40 min. inhibition, % at 5 µM. 1.5% of 330,000 active. Q9BQF6. AID 434973;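 active means inhibition above about 50% at the single test dose, limit read from the data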;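 further: plate controls were DMSO with enzyme for no effect and no enzyme buffer wells for full effect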
SENP8 block-1: SENP8 protease inhibition | inhibition, % at 10 µM | 1.2% of 330,000 active | Q96LD8 | purified SENP8, Z-RLRGG-aminoluciferin cleavage, luminescence; in the data active means inhibition above about 50%
SENP1 FRET inh: inhibitors of human SENP1 SUMO protease catalytic domain | 0.21% of 360,000 active | recombinant SENP1 catalytic domain, CyPet-SUMO1-YPet FRET cleavage | AID 624204 | inhibition, % at 10 µM;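 active means inhibition at least 30% at 10 µM, raw YFP signal under a set limit, fluorescence ratio 0.5 to 1.5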;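 further: 0% = enzyme with DMSO and 100% = no enzyme wells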
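Test system: human SENP1 catalytic domain; medium: Tris pH 8 buffer plus EDTA, NaCl, BME, BSA, NP40, catalase; incubation: 50 min reaction at room temperature; technique: FRET, CFP and YFP emission; controls: no-enzyme low control and enzyme-plus-DMSO high control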
SENP8 block-2: inhibitors of human SENP8 protease; recombinant SENP8, Nedd8 substrate fluorescence; inhibition, % at 20 µM; 0.64% of 360,000 active; AID 602440; in the data active means inhibition mostly above about 40%, no sharp cut-off; inactive means mostly below about 27%
* = called active by the depositor; nt = no result shown. Most compounds without a hit are left out; they make up all but 2.5% or so of the library.

SMILES	SENP6 inh	SENP7 inh	SENP8 block-1	SENP1 FRET inh	SENP8 block-2
Oc1ccc(/C=N/N=C(c2ccccc2)c2ccccc2)c(O)c1O	nt	nt	nt	-32	34*
CC(C)[C@@H]1O[C@H](CCc2ccccc2)CC2=C1C(=O)OC(C)(C)O2	nt	nt	nt	1	9
Cc1ccc(N2C(=O)/C(=C\c3ccco3)SC2=S)cc1	-4	13	1	1	48*
COc1ccccc1N1CCN(C2=Nc3cccc4cccc2c34)CC1	2	-2	-1	95*	28
COCCNC(=O)/C(C#N)=C/C=C/c1ccccc1[N+](=O)[O-]	7	-16	-1	-110	-148
O=[N+]([O-])c1c(Nc2ccccn2)cc(Cl)c2nonc12	87*	95*	43	-2	68*
Cc1cc(-c2ccc(N=Nc3c(S(=O)(=O)O)cc4cc(S(=O)(=O)O)cc(N)c4c3O)c(C)c2)ccc1N=Nc1c(S(=O)(=O)O)cc2cc(S(=O)(=O)O)cc(N)c2c1O	26	41	72*	nt	nt
Cc1ccc(/C=C2\SC(=S)N(CCCC(=O)Nc3cccc(C(=O)O)c3)C2=O)cc1	91*	61*	87*	3	34
NC(=O)c1cc2cc(Cl)ccc2o/c1=N/NC(=O)c1cccs1	1	5	5	2	9
CC1=NN(c2ccccc2)C(=O)C1N=Nc1ccc(N)cc1 (centres undefined)	6	11	11	10	61*
Cc1c(C(=O)N2CCOCC2)[nH]c2c1C(=O)CC(c1ccc(Cl)cc1)C2 (centres undefined)	0	2	3	0	22
O=C(Nc1cccc(Cl)c1)c1cc(N=Nc2ccc([N+](=O)[O-])cc2Cl)ccc1O	-1	7	14	4	43*
Cc1cc(/C=N/Nc2ccc([N+](=O)[O-])cn2)c(C)n1-c1ccc(C(=O)O)cc1	2	2	-4	-2	50*
O=C(Cc1cccs1)Nc1cccc([N+](=O)[O-])c1	5	2	3	-5	21
O=c1c2ccccc2sc2ccc(Cl)cc12	39	58*	19	-191	-139
CNC[C@H](O)c1ccc(O)c(O)c1	7	10	1	-8	55*
CC(=O)c1cccc(NC(=O)c2ccc3c(c2)OCO3)c1	12	17	-15	0	17
Cc1cc(C)n(-c2ccc(C(=O)N3CCN(c4ccccn4)CC3)cc2)n1	-17	-6	-6	2	-3
Cc1ccc(-n2nc(C)c3onc(C)c3c2=O)cc1	-1	7	1	3	9
O=C(Nc1ccc(Cl)cc1)Nc1ccc(S(=O)(=O)Nc2ncccn2)cc1	12	-5	8	1	6
CC1(OC(=O)c2cccs2)C(=O)C=C2C=C3CCCN3C=C2C1=O (centres undefined)	-21	9	-3	-10	59*
O=C(NCc1ccccc1)c1ccc2c(=O)n(CC3CCCO3)c(=S)[nH]c2c1 (centres undefined)	-8	16	-2	-1	9
Cc1ccccc1OCC(=O)OCC(=O)Nc1ncc(Cl)c(C)c1Cl	6	-1	-1	6	8
CC(=O)Nc1nc2[nH]ccc2c(=O)[nH]1	nt	nt	nt	-2	-3
Cc1ccc2nc(-c3cc(-c4ccccc4)no3)cn2c1	44	90*	32	-1	-233
SMILES	SENP6 inh	SENP7 inh	SENP8 block-1	SENP1 FRET inh	SENP8 block-2
CCOC(=O)[C@H]1[C@H]2COc3ccc(Cl)cc3[C@@H]2N2C(=O)[C@@H](C)NC(=O)[C@@]12C	2	3	6	0	8
Cc1ccccc1-c1cnc2c(c1)C(=O)N([C@@H](C)CO)C[C@@H](C)[C@H](CN(C)Cc1ccccc1F)O2	nt	nt	nt	0	8
COC1=CC(=NCl)C=CC1=NCl	nt	nt	nt	31	76*
Cc1cc(C)cc(C(=O)Nc2ccc(N3CCCC3)cc2)c1	74*	56*	66*	-20	12
COc1ccc(N=Nc2c(N)nn(C)c2N)cc1	nt	nt	nt	3	51*
CN(C)c1ccc(N=Nc2ccccc2C(=O)OCC(=O)NCC2CCCCC2)cc1	20	-4	-3	6	50*
Cc1ccc(CNC(=O)c2ccc3c(=O)[nH]c4c(C(=O)NCC5CCCO5)sc(=S)n4c3c2)cc1 (centres undefined)	-6	-3	-4	39*	28
Cc1cccc(C)c1N/C=C/c1onc(C)c1[N+](=O)[O-]	8	2	-1	-50	32
Cc1ccc(NC(=O)COC(=O)c2cc(=O)c3ccccc3o2)cc1F	4	1	-3	1	16
CC(C)C(=O)Nc1nc(-c2ccc([N+](=O)[O-])cc2)cs1	-14	-3	-8	2	10
CCn1c(SCC(=O)c2c(N)n(C3CC3)c(=O)[nH]c2=O)nc2cc(S(N)(=O)=O)ccc21	-7	4	-10	-1	3
Cc1ccc(/C=C2\CCC(C3CCCC3)C2=O)cc1 (centres undefined)	89*	75*	40	4	7
CC1CCN(c2cc(N3CCC(C)CC3)c([N+](=O)[O-])cc2/C=C(\C#N)c2nn(-c3ccccc3)c(N)c2C#N)CC1	9	12	3	9	60*
CC1COC(=C2C(=O)OCC2C)C1 (centres undefined)	nt	nt	nt	1	6
c1ccc(CN2CCN(c3ncccn3)CC2)cc1	-20	-1	-9	1	12
Nc1[nH]n(-c2ccccc2)c(=O)c1N=Nc1ccc2c(c1)OCO2	64*	69*	52*	5	52*
COc1ccc(CC(=O)NC(C)c2nnc(SCC(=O)c3ccc(OC)cc3)n2C)cc1 (centres undefined)	5	7	8	-1	3
O=C(NCC1CC1)c1ccc(-c2cn[nH]c2)c2ccoc12	nt	nt	nt	2	-63
CCOc1ccc(-n2c(C)nc(O)c2N=Nc2ccccc2)cc1	-2	6	3	10	43*
Cc1cccc2c(N=Nc3ccc(S(=O)(=O)Nc4cccc(Cl)c4)cc3[N+](=O)[O-])c(O)[nH]c12	-5	0	-11	4	47*
Brc1ccc(Cn2c(-c3ccc(Br)o3)nc3ccccc32)o1	nt	nt	nt	-30	-28
N#Cc1ccc(OCc2ccc(C(=O)O)o2)cc1	24	17	12	1	6
Cc1c(NS(=O)(=O)c2cccs2)cccc1-c1nc2cccnc2s1	9	-9	-1	-3	-136
COc1ccc(/C=C2/SC(=S)N(CCC(=O)N3CCN(C)CC3)C2=O)cc1	-8	-14	-20	-25	37*
Nc1ncnc2c1ncn2[C@@H]1O[C@H](CNC(=O)[C@@H]2CCC(=O)N2)[C@@H](O)[C@H]1O	nt	-2	nt	0	9
Cc1c(NC(=O)c2ccc(-c3ccccc3)cc2)cccc1C(=O)O	99*	96*	93*	4	28
O=c1c(O)cccc2cc(O)c(O)c(O)c12	-52	-3	6	4	60*
CCOC(=O)c1sc(NC(=O)c2ccc(S(=O)(=O)N(C)C)cc2)nc1C	-10	23	-25	-1	-41
O=C(NCc1ccccc1)c1cc(C2CCCCN2S(=O)(=O)c2cccs2)on1 (centres undefined)	nt	nt	nt	2	17
